Cneo AK release = causes C. neoformans cell lysis; lysis activity, % at 15 µM; adenylate kinase release luminescence, 4 h; normalised: neutral wells 0, clomiphene wells 100; 360,000 tested, 0.2% active;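 active means mean lysis activity across replicates of at least 80%, whatever share of replicates individually reach that level; inactive means mean lysis activity below 80%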
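Signal: Adenylate kinase release luminescence | Assay system: Log-phase Cryptococcus neoformans yeast cells | Input: Cells at 5 × 10^6 per mL | Buffer or medium: Fresh YPD growth medium | Compound: Single dose | Schedule: Static 4 h at 37 °C with compound, 1 h detection | Controls: Clomiphene | Read-out: Luminescence rise reflecting yeast cell lysis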
Env fusion inh = blocks HIV Env-driven cell-cell fusion. inhibition, % at 12.3 µM. HeLa-JRFL Env/CEM21 cell fusion, luciferase. 360,000 tested, 1.1% active;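 active means mean replicate inhibition score of at least 50 and every replicate individually at or above 50; inconclusive means only one of the two criteria met; inactive means mean below 50 and not all replicates reaching 50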;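 further: 0% = plate neutral controls and 100% = maraviroc near 300 nM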
MITF act = increases MITF-driven TRPM1 promoter luciferase signal | 300,000 tested, 0.75% active | activation, % at 12.5 µM | SK-MEL-5 TRPM1-promoter luciferase, 24 h; % of positive control, neutral wells = 0;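 active means mean activation of at least 80% with every replicate also reaching 80%; inconclusive means mean reaches 80% but some replicate falls short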;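 further: 0% = neutral control wells and 100% = parthenolide positive control wells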
Wnt act = activators of Wnt/beta-catenin signaling | Wnt/beta-catenin reporter cell assay, activator, plate reader | activation, % at 9.35 µM | 300,000 tested, 1.2% active | AID 743398; in the data active means activation above about 30%, passing the limit was not always enough; inconclusive means no clear call, values can overlap the other calls;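 further: 0% = neutral control wells and 100% = positive control wells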
esBAF inh = blocks esBAF chromatin remodeling in mouse ES cells. Bmi1-luciferase knock-in reporter, 24 h; 100% = twice the neutral-well signal. reporter increase, % at 12.5 µM. 350,000 tested, 2% active; in the data active means activation above about 40%; inconclusive means no clear call, values can overlap the other calls;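 further: 0% = median of the plate's neutral control wells and 100% = double that signal; a rise in the Bmi1 reporter signal indicates esBAF inhibition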
ERAP1 HTS inh = ERAP1 (human) enzyme inhibition | inhibition, % at 10.7 µM | 340,000 tested, 0.15% active | Q9NZ08 | AID 652197 | recombinant ERAP1, Leu-AMC fluorescence, 60 min;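 active means mean replicate inhibition of at least 30%, or all replicates individually reaching that 30% level; inactive means mean below 30% and not every replicate reaching it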;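 further: 0% = neutral control wells and 100% = L-leucinethiol positive control wells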
Target sequence (Q9NZ08 whole entry, looked up): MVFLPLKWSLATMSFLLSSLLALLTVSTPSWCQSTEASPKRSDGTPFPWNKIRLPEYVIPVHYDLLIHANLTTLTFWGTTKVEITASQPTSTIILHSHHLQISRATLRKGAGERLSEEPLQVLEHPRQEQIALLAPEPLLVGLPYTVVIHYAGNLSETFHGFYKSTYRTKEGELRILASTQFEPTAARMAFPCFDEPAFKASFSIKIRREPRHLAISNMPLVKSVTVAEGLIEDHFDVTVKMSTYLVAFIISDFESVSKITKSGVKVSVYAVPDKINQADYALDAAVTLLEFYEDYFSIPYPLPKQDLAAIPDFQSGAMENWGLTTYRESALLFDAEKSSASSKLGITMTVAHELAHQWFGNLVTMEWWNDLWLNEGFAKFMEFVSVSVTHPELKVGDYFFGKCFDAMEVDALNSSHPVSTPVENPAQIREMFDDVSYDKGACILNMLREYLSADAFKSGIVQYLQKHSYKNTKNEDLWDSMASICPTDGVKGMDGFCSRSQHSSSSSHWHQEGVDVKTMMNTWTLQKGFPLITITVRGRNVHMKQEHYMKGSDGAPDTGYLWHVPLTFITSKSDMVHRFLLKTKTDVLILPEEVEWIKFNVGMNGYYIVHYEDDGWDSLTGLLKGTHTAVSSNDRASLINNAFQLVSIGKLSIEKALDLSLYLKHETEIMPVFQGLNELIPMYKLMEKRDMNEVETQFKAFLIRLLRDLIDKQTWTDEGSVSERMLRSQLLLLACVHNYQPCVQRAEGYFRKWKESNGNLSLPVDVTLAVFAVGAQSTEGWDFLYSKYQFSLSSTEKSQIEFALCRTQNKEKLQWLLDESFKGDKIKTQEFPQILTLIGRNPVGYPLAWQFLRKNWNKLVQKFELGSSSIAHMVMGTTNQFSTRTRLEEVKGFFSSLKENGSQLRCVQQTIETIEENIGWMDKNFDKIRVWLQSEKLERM
Ring1 derepress = esBAF inhibition confirmed by Ring1 de-repression | 550 tested, under 10 active | mouse ESC E14, Ring1 mRNA RT-qPCR fold change | fold change at 33 µM | shares compounds with esBAF inh;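 active means Ring1 gene expression raised more than 2-fold over untreated cells in both replicates at either tested dose; inconclusive means only one replicate above 2-fold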;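 further: Ring1 transcript normalised to actin housekeeping signal by TaqMan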
esBAF Fgf4 qPCR = esBAF inhibition confirmed by Fgf4 repression | Fgf4 expression fold change at 33 µM | AID 743177 | shares compounds with esBAF inh | mouse ESC E14, Fgf4 mRNA qPCR fold change; active compounds read low | 550 tested, 4% active;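 active means Fgf4 expression under 0.8 fold of control in both repeat measurements at one or both tested doses; inconclusive means under 0.8 fold in just a single repeat measurement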;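 further: Fgf4 transcript normalised to actin in duplex TaqMan qPCR; cells exposed to compound for 24 h before lysis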
Bmi1 derepress = confirmation of esBAF inhibitors: Bmi1 de-repression in mouse ESCs | shares compounds with esBAF inh | fold change at 33 µM | 550 tested, under 10 active | mouse ESE14 ES cells, Bmi1 mRNA qPCR fold; active compounds read high;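 active means Bmi1 expression fold change above 6 at either tested concentration, seen in replicate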;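 further: higher fold means more Bmi1 de-repression and stronger esBAF inhibition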
A549 cytotox = kills or reduces viability of A549 cells | shares compounds with esBAF inh | A549 cytotoxicity, plate reader | cell viability change % (negative = cytotoxic), % at 25 µM, hits read low | 550 tested, under 10 active; call rule not given here
HepG2 cytotox SP = cytotoxicity in HepG2 cells. shares compounds with esBAF inh. plate reader; active compounds read low. activity change, negative = inhibition, % at 25 µM. 550 tested, 4% active; in the data active means activity change below about -50%
HEK293 tox SP = cytotoxicity in HEK293 cells; shares compounds with esBAF inh; plate reader; activity change, negative = inhibition, % at 25 µM, hits read low; 550 tested, 3% active; in the data active means activity change below about -38%, passing the limit was not always enough
An asterisk follows results filed as active; ? = inconclusive; . = no result shown; [ ] = another dose, or the depositor's remark. Hits are enriched below; roughly 3.5% of the tested compounds scored in any of these assays.

SMILES	Cneo AK release	Env fusion inh	MITF act	Wnt act	esBAF inh	ERAP1 HTS inh	Ring1 derepress	esBAF Fgf4 qPCR	Bmi1 derepress	A549 cytotox	HepG2 cytotox SP	HEK293 tox SP
CN(Cc1cccs1)c1ncnc2sccc12	.	70.1*	9.8	.	.	.	.	.	.	.	.	.
CCCNc1ccc(C(=O)OCC)cc1[N+](=O)[O-]	1.2	8.3	76.9	8.3	51.9*	-3.9	.	.	.	.	.	.
Cc1ccccc1-c1nnc(-c2cccc3ccccc23)o1	-4.8	-206.6	26.8	55.2*	71.1*	-2.0	0.949	0.96	1.7	-6.9	37.0	-16.4
O=C(Nc1ccc(Cl)c(Cl)c1)c1ccncc1	-1.4	-315.0	36.9	12.1	64.7*	.	1.18	1.03	1.54	0.0	21.6	-7.9
CN(C)C(=O)C[C@@H]1CC[C@@H]2[C@H](COC[C@H](O)CN2CC2CCCC2)O1	-2.7	.	.	.	-11.6	-0.5	.	.	.	.	.	.
Nc1ccccc1/C=C/c1ccccc1N	0.5	-64.2	54.5	20.0	111.8*	-8.5	1.41	0.994	1.77	-4.0	24.4	-7.2
CC1CCc2c(N3CCC(O)CC3)c(F)cc3c(=O)c(C(=O)O)cn1c23 (stereo unspecified)	0.0	18.5	-10.3	-3.8	1.1	-0.2	.	.	.	.	.	.
c1cnc(SCCCOc2ccc3ccccc3c2)nc1	-1.2	-25.0	78.4	-0.5	37.6	.	.	.	.	.	.	.
C=CCn1c(-c2ccc(N)cc2)nc2ccccc21	-1.8	-21.8	59.1	19.7	58.4*	.	0.927	1.15	1.21	-17.0	-0.9	-19.7
O=c1c2ccccc2sc2ccccc12	1.6	-33.5	35.8	14.1	57.5*	-3.0	0.963	1.05	2.04	-13.4	7.1	-13.9
O=C(Nc1cccc(Cl)c1)N[C@@H]1CC[C@@H](CCNC(=O)C2CCC2)O[C@@H]1CO	-2.8	-0.3[16.7 µM]	.	.	-1.2	0.5	.	.	.	.	.	.
O=C(Nc1ccc(Nc2ccccc2)cc1)Nc1ccccc1Cl	-1.8	-29.5	101.7*	24.5	70.2*	-3.5	1.39	0.82	1.63	-1.0	2.9	-19.3
O=C(NC[C@@H]1[C@@H](c2ccccc2)[C@@H](CO)N1C(=O)Cc1cccnc1)C1CC1	-18.4	.	.	.	-10.2	0.4	.	.	.	.	.	.
c1ccc2c(c1)Nc1cc3ccccc3cc1O2	0.0	3.6	44.2	6.9	84.0*	2.3	1.27	0.903	1.49	-1.7	-1.1	-8.5
COc1ccc(NC(=O)Nc2ccc3c(c2)C(=O)N([C@H](C)CO)C[C@@H](C)[C@@H](CN(C)Cc2ccncc2)OCCCC[C@@H](C)O3)cc1	3.1	-1.0[16.7 µM]	.	.	5.8	-0.2	.	.	.	.	.	.
COc1ccc2c(=O)c(-c3ccc(OC)c(OC)c3)coc2c1	-5.5	.	95.0*	1.4	57.9*	5.0	1.02	0.888	1.46	-3.5	-59.9*	-13.9
COC(=O)[C@]1(C)N[C@H](CN(C)C(=O)Nc2ccc(Cl)cc2)[C@@H]2C(=O)N(Cc3ccccc3)C(=O)[C@@H]21	-4.1	79.3*	4.6	-0.7	0.4	1.8	.	.	.	.	.	.
COc1ccc(NC(=O)c2cc(-c3cccs3)on2)cc1	1.3	47.7	109.9*	?	62.1*	2.7	0.965	?	2.11	-10.9	-2.7	7.8
COc1ccc(C2CC2/C(=N/OC(=O)c2cccs2)c2ccccc2)cc1 (stereo unspecified)	5.8	.	.	20.0	68.0*	.	1.22	0.995	1.61	-7.9	-21.1	-7.2
COc1cccc(C(=O)Nc2ccc(Cl)c(C(F)(F)F)c2)c1	-14.3	-161.8	?	26.6	68.2*	.	0.971	0.977	1.91	-1.6	-39.5	-6.1
COc1ccc2c(=O)c3ccccc3oc2c1	-1.7	.	104.3*	2.1	58.0*	.	1.41	1.02	1.69	-10.7	-3.6	-15.5
O=[N+]([O-])c1nn(-c2ccc3c(c2)OCCO3)n(O)c1=Nc1ccccc1	.	-9.9	-84.7	-10.5	.	-0.5	.	.	.	.	.	.
CC(Sc1ncnc2sc(-c3ccccc3)cc12)C(=O)N1CCNC1=O (stereo unspecified)	-0.7	5.3	38.2	8.2	4.1	-0.2	.	.	.	.	.	.
CCOC(=O)Nc1ccc(OC(=O)Oc2ccc(NC(=O)OCC)cc2)cc1	.	.	19.6	-4.6	.	0.5	.	.	.	.	.	.
CC(C)C#Cc1ccc2c(c1)O[C@H](CN(C)C)[C@H](C)CN([C@H](C)CO)S2(=O)=O	.	-7.7[16.7 µM]	.	.	5.8	.	.	.	.	.	.	.
SMILES	Cneo AK release	Env fusion inh	MITF act	Wnt act	esBAF inh	ERAP1 HTS inh	Ring1 derepress	esBAF Fgf4 qPCR	Bmi1 derepress	A549 cytotox	HepG2 cytotox SP	HEK293 tox SP
O=[N+]([O-])c1ccc(F)cc1OCc1nc(-c2cccs2)no1	.	-33.4	?	16.5	.	8.6	.	.	.	.	.	.
CC(C)c1ccc(NC(=O)c2cccnc2)cc1	-4.6	.	91.1*	.	84.9*	.	1.12	0.814	1.56	-1.1	-26.9	4.7
CC(C)CCOP(=O)(c1ccc(N(C)C)cc1)C(Nc1ccccc1)c1ccc(N(C)C)cc1 (stereo unspecified)	1.0	34.6	2.1	-9.9	6.1	.	.	.	.	.	.	.
c1ccc2cc(C3CCCCC3)ncc2c1	1.1	16.4	99.0*	25.2	76.3*	-0.5	1.33	?	1.55	1.6	-41.1	12.5
O=C(C[C@@H]1CC[C@H]2[C@@H](COC[C@H](O)CN2S(=O)(=O)c2cccc(Cl)c2)O1)Nc1ccc(-c2ccccc2)cc1	-1.9	.	.	.	-4.1	1.9	.	.	.	.	.	.
Clc1ncccc1-c1nc2ccccc2s1	.	-94.8	26.9	10.0	.	5.7	.	.	.	.	.	.
O=C(CCc1nnc(CCc2c[nH]c3ccccc23)o1)NC1CCC1	-0.4	-30.4	45.2	29.3	66.1*	-0.3	0.934	0.959	1.55	-0.8	-31.0	4.4
Cc1noc(C)c1NC(=O)Nc1ccc2c(c1)C(=O)N([C@H](C)CO)C[C@H](C)[C@H](CN(C)Cc1ccc(Cl)c(Cl)c1)OCCCC[C@H](C)O2	-4.0	17.0[16.7 µM]	.	.	1.2	-3.4	.	.	.	.	.	.
O=C(Nc1ccc2c(c1)COC2=O)c1ccc(Cl)c(Cl)c1	-0.2	-166.5	51.6	16.0	74.9*	-3.4	1.35	1.07	0.999	-14.4	-31.7	-12.2
COc1ccc(F)cc1-c1cc(C(=O)Nc2cccnc2)[nH]n1	-1.7	-71.3	.	-0.2	56.6*	-2.4	1.15	1.01	1.83	-8.8	-0.7	-12.9
C[C@@H]1CN([C@@H](C)CO)C(=O)c2cc(NC(=O)Nc3cccc4ccccc34)ccc2O[C@@H](C)CCCCO[C@@H]1CN(C)S(=O)(=O)c1ccccc1	0.9	-6.6[16.7 µM]	.	.	1.6	-4.6	.	.	.	.	.	.
C[C@H]1CN([C@@H](C)CO)C(=O)c2cccc(NS(=O)(=O)c3ccc(Cl)cc3)c2O[C@H]1CN(C)S(=O)(=O)c1ccc(F)cc1	1.0	-20.6[16.7 µM]	.	.	-5.6	.	.	.	.	.	.	.
Clc1ccc(-c2nc(Cc3ccccc3)no2)cc1	0.1	.	105.7*	.	69.7*	4.7	1.09	0.932	1.21	-15.8	-12.6	-13.4
COc1ccc(S(=O)(=O)Nc2ccc3c(c2)CC(=O)N([C@@H](C)CO)C[C@H](C)[C@H](CN(C)C)O3)cc1	1.5	.	.	.	0.5	1.5	.	.	.	.	.	.

Screening results (PubChem)
